From ChEMBL document CHEMBL1144859, “Synthesis and evaluation of homodimeric GnRHR antagonists having a rigid bis-propargylated benzene core” (Bioorg Med Chem, 2008) come the findings set out here.

Data set [1] deals with T1, Gonadotropin-releasing hormone receptor (Homo sapiens, UniProt P30968).
T1 sequence (P30968 whole entry): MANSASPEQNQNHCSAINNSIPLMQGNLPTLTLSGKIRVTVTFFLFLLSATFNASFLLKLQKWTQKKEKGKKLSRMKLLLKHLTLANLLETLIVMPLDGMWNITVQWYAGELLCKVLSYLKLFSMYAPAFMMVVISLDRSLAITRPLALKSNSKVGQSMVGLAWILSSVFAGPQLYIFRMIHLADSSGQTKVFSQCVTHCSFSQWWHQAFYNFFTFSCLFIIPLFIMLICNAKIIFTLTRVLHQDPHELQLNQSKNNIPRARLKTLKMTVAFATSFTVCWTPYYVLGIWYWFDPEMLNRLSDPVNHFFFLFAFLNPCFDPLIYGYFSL
The data set is described as follows: Antagonist activity at human recombinant GnRHR expressed in CHOK1 cells assessed as reduction in luminescence signal by luciferase reporter gene assay. The class given is functional, cell-based, CHO-K1. An outline of the steps: (§1)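 CHO-K1 cells stably expressing human GnRHR plus NFAT-luciferase reporter, grown in DMEM/10% FBS with geneticin, harvested and suspended in DMEM with insulin, apo-transferrin and 3% DMSO (7500 cells/well). Compounds (10 μM to 0.3 nM final, half-log) preincubated 30 min, then GnRH 3 nM final (EC80) for 4 h; luciferase substrate added, 1 h at room temperature in the dark; luminescence read.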
Background: Reporter assays use an easily measured gene product as a stand-in for the process of interest.

The target of data set [2] is T1, Gonadotropin-releasing hormone receptor. The data set is described as follows: Displacement of [125I]triptorelin from human GnRHR expressed in CHO cells. The data set is classed as cell-based. An outline of the steps:
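Membranes from CHO cells stably expressing human GnRHR (20 μg protein) in 50 mM Tris-HCl pH 7.4, 2 mM MgCl2, 0.1% BSA, with 30,000 cpm [125I]triptorelin and five competitor concentrations, 45 min at 22 °C. Nonspecific binding was set with 1 μM ganirelix. Samples were filtered on PEI-soaked GF/B and counted by gamma counter.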
On the technique in general: Displacement assays read how much labelled ligand stays bound in the presence of the test substance.

The target of data set [3] is T2, Gonadotropin-releasing hormone receptor (Homo sapiens) (UniProt P30968).
T2 sequence (whole entry): T1 sequence (P30968 whole entry)
The data set is described as follows: Antagonist activity at human recombinant GnRHR expressed in CHOK1 cells assessed as reduction in luminescence signal at 3 uM by luciferase reporter gene assay. The class given is functional, cell-based. The settings on record: CHO-K1. An outline of the steps:
as §1

Data set [4] addresses T2, Gonadotropin-releasing hormone receptor (Homo sapiens). The data set is described as follows: Antagonist activity at human recombinant GnRHR expressed in CHOK1 cells assessed as reduction in luminescence signal at 10 uM by luciferase reporter gene assay. The note with it: CHO-K1. The data set is classed as functional, cell-based. An outline of the steps: as §1
A short description of data set [5]: Cytotoxicity against human GnRHR expressing CHO cells assessed as cell viability at 10 uM after 4 hrs. The class given is cell-based, Cricetulus griseus. The note with it: chinese hamster, read-out: Activity. An outline of the steps: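 CHO cells with human GnRHR and luciferase reporter, plated in assay medium with or without 10 μM compound, 4 h at 37 °C. Cells were then trypsinised and suspended in PBS, mixed 1:1 with 0.8% trypan blue, and live cells were counted by hemocytometer.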

As for `CCNC(=O)Nc1ccc(-c2nc3n(Cc4c(F)cccc4F)cc(C(=O)OCC)c(=O)n3c2CN(CC(=O)NCC(=O)NCC#Cc2ccccc2)Cc2ccccc2)cc1`, the IC50 in data set [1] worked out at 0.46 µM. This molecule displayed a Ki in data set [2] of 0.17 µM. The Efficacy in data set [3] stood at 92%; in data set [4] it was 95%.

On to `CCNC(=O)Nc1ccc(-c2nc3n(Cc4c(F)cccc4F)cc(C(=O)OCC)c(=O)n3c2CN(CC(=O)N2CCC[C@H]2C(=O)NCC#Cc2ccc(C#CCNC(=O)[C@@H]3CCCN3C(=O)CN(Cc3ccccc3)Cc3c(-c4ccc(NC(=O)NCC)cc4)nc4n(Cc5c(F)cccc5F)cc(C(=O)OCC)c(=O)n34)cc2)Cc2ccccc2)cc1`, for which affinity in data set [2] was put at a Ki of 0.74 µM. Further, the Efficacy in data set [3] came to 46%; in data set [4] it was 65%.

In data set [2], `CCNC(=O)Nc1ccc(-c2nc3n(Cc4c(F)cccc4F)cc(C(=O)OCC)c(=O)n3c2CN(CC(=O)N2CCC(C(=O)NCC#Cc3cccc(C#CCNC(=O)C4CCN(C(=O)CN(Cc5ccccc5)Cc5c(-c6ccc(NC(=O)NCC)cc6)nc6n(Cc7c(F)cccc7F)cc(C(=O)OCC)c(=O)n56)CC4)c3)CC2)Cc2ccccc2)cc1` gave a Ki of 0.4 µM. Besides, the Efficacy in data set [3] is 68%; in data set [4], 86%.

`CCNC(=O)Nc1ccc(-c2nc3n(Cc4c(F)cccc4F)cc(C(=O)OCC)c(=O)n3c2CN(CC(=O)N[C@@H](C)C(=O)NCC#Cc2ccccc2)Cc2ccccc2)cc1`: in data set [1], the IC50 was 1.1 µM. The affinity in data set [2], expressed as Ki, was 1.6 µM. Further, the Efficacy was determined as 63% in data set [3] and 61% in data set [4].

In data set [2], `CCNC(=O)Nc1ccc(-c2nc3n(Cc4c(F)cccc4F)cc(C(=O)OCC)c(=O)n3c2CN(CC(=O)N[C@@H](C)C(=O)NCC#Cc2cccc(C#CCNC(=O)[C@H](C)NC(=O)CN(Cc3ccccc3)Cc3c(-c4ccc(NC(=O)NCC)cc4)nc4n(Cc5c(F)cccc5F)cc(C(=O)OCC)c(=O)n34)c2)Cc2ccccc2)cc1` showed a Ki of 5.3 µM. The Efficacy in data set [3] amounted to 18%; in data set [4] it was 14%.

Turning to `CCNC(=O)Nc1ccc(-c2nc3n(Cc4c(F)cccc4F)cc(C(=O)OCC)c(=O)n3c2CN(CC(=O)NCCCCCC(=O)NCC#Cc2ccccc2)Cc2ccccc2)cc1`, the IC50 in data set [1] was 0.44 µM. For the same molecule, in data set [2], the Ki amounted to 0.38 µM. The Efficacy in data set [3] came out at 97%; in data set [4] it was 99%.

In data set [2], `CCNC(=O)Nc1ccc(-c2nc3n(Cc4c(F)cccc4F)cc(C(=O)OCC)c(=O)n3c2CN(CC(=O)N2CCC[C@H]2C(=O)NCC#Cc2cccc(C#CCNC(=O)[C@@H]3CCCN3C(=O)CN(Cc3ccccc3)Cc3c(-c4ccc(NC(=O)NCC)cc4)nc4n(Cc5c(F)cccc5F)cc(C(=O)OCC)c(=O)n34)c2)Cc2ccccc2)cc1` displayed a Ki of 0.93 µM. The results for the Efficacy in data set [3] and in data set [4] were 31% and 67%, respectively.

For the molecule `CCNC(=O)Nc1ccc(-c2nc3n(Cc4c(F)cccc4F)cc(C(=O)OCC)c(=O)n3c2CN(CC(=O)N2CCC(C(=O)NCC#Cc3ccccc3)CC2)Cc2ccccc2)cc1`, the IC50 in data set [1] was 0.46 µM. In data set [2], the Ki came to 0.14 µM. In addition, the Efficacy in data set [3] was 83%; in data set [4], 82%.

For the molecule `CCNC(=O)Nc1ccc(-c2nc3n(Cc4c(F)cccc4F)cc(C(=O)OCC)c(=O)n3c2CN(CC(=O)NCCCC(=O)NCC#Cc2ccccc2)Cc2ccccc2)cc1`, the half-maximal inhibitory concentration (IC50) in data set [1] came to 0.68 µM. The Ki in data set [2] was 0.58 µM. Also, the Efficacy in data set [3] came out at 97%; in data set [4], 96%. The viability at 4 h, 10 µM in data set [5] came out at 95%.

The molecule `CCNC(=O)Nc1ccc(-c2nc3n(Cc4c(F)cccc4F)cc(C(=O)OCC)c(=O)n3c2CN(CC(=O)NCCCCCC(=O)NCC#Cc2cccc(C#CCNC(=O)CCCCCNC(=O)CN(Cc3ccccc3)Cc3c(-c4ccc(NC(=O)NCC)cc4)nc4n(Cc5c(F)cccc5F)cc(C(=O)OCC)c(=O)n34)c2)Cc2ccccc2)cc1` registered a Ki in data set [2] of 0.93 µM. Besides, the Efficacy in data set [3] is 44%; in data set [4] it was 58%.

`CCNC(=O)Nc1ccc(-c2nc3n(Cc4c(F)cccc4F)cc(C(=O)OCC)c(=O)n3c2CN(CC(=O)NCCCC(=O)NCC#Cc2cccc(C#CCNC(=O)CCCNC(=O)CN(Cc3ccccc3)Cc3c(-c4ccc(NC(=O)NCC)cc4)nc4n(Cc5c(F)cccc5F)cc(C(=O)OCC)c(=O)n34)c2)Cc2ccccc2)cc1` gave an inhibitory constant (Ki) in data set [2] of 0.82 µM. In addition, the Efficacy was 40% in data set [3] and 57% in data set [4].

In the case of `CCNC(=O)Nc1ccc(-c2nc3n(Cc4c(F)cccc4F)cc(C(=O)OCC)c(=O)n3c2CN(CC(=O)N[C@@H](C)C(=O)NCC#Cc2ccc(C#CCNC(=O)[C@H](C)NC(=O)CN(Cc3ccccc3)Cc3c(-c4ccc(NC(=O)NCC)cc4)nc4n(Cc5c(F)cccc5F)cc(C(=O)OCC)c(=O)n34)cc2)Cc2ccccc2)cc1`, the Ki in data set [2] is 0.48 µM. The figures for the Efficacy in data set [3] and in data set [4] were 42% and 52%, respectively.

In the case of `CCNC(=O)Nc1ccc(-c2nc3n(Cc4c(F)cccc4F)cc(C(=O)OCC)c(=O)n3c2CN(CC(=O)N[C@H](C(=O)NCC#Cc2cccc(C#CCNC(=O)[C@@H](NC(=O)CN(Cc3ccccc3)Cc3c(-c4ccc(NC(=O)NCC)cc4)nc4n(Cc5c(F)cccc5F)cc(C(=O)OCC)c(=O)n34)C(C)C)c2)C(C)C)Cc2ccccc2)cc1`, in data set [2], the Ki worked out at 2.2 µM. Further, the Efficacy in data set [3] came to 28%; in data set [4], 43%.

Regarding `CCNC(=O)Nc1ccc(-c2nc3n(Cc4c(F)cccc4F)cc(C(=O)OCC)c(=O)n3c2CN(CC(=O)N[C@H](C(=O)NCC#Cc2ccccc2)C(C)C)Cc2ccccc2)cc1`, the IC50 in data set [1] was found to be 0.52 µM. This molecule yielded a Ki in data set [2] of 0.77 µM. Also, the results for the Efficacy in data set [3] and in data set [4] were 64% and 60%, respectively.

`CCNC(=O)Nc1ccc(-c2nc3n(Cc4c(F)cccc4F)cc(C(=O)OCC)c(=O)n3c2CN(CC(=O)NCC(=O)NCC#Cc2ccc(C#CCNC(=O)CNC(=O)CN(Cc3ccccc3)Cc3c(-c4ccc(NC(=O)NCC)cc4)nc4n(Cc5c(F)cccc5F)cc(C(=O)OCC)c(=O)n34)cc2)Cc2ccccc2)cc1` gave a Ki in data set [2] of 0.53 µM. Further, the Efficacy turned out to be 34% in data set [3] and 59% in data set [4].

In data set [2], `CCNC(=O)Nc1ccc(-c2nc3n(Cc4c(F)cccc4F)cc(C(=O)OCC)c(=O)n3c2CN(CC(=O)NCC(=O)NCC#Cc2cccc(C#CCNC(=O)CNC(=O)CN(Cc3ccccc3)Cc3c(-c4ccc(NC(=O)NCC)cc4)nc4n(Cc5c(F)cccc5F)cc(C(=O)OCC)c(=O)n34)c2)Cc2ccccc2)cc1` returned a Ki of 1.1 µM. Moreover, the Efficacy in data set [3] came out at 20%; in data set [4] it was 9%.

The molecule `CCNC(=O)Nc1ccc(-c2nc3n(Cc4c(F)cccc4F)cc(C(=O)OCC)c(=O)n3c2CN(CC(=O)NCCCC(=O)NCC#Cc2ccc(C#CCNC(=O)CCCNC(=O)CN(Cc3ccccc3)Cc3c(-c4ccc(NC(=O)NCC)cc4)nc4n(Cc5c(F)cccc5F)cc(C(=O)OCC)c(=O)n34)cc2)Cc2ccccc2)cc1` returned a Ki in data set [2] of 0.6 µM. Also, the Efficacy is 68% in data set [3] and 85% in data set [4]. Further, in data set [5], the viability at 4 h, 10 µM worked out at 95%.

As to `CCNC(=O)Nc1ccc(-c2nc3n(Cc4c(F)cccc4F)cc(C(=O)OCC)c(=O)n3c2CN(CC(=O)N2CCC[C@H]2C(=O)NCC#Cc2ccccc2)Cc2ccccc2)cc1`, the IC50 in data set [1] turned out to be 0.56 µM. Moreover, in data set [2], the Ki turned out to be 0.26 µM. For the same molecule, the Efficacy in data set [3] turned out to be 87%; in data set [4], 89%.

For `CCNC(=O)Nc1ccc(-c2nc3n(Cc4c(F)cccc4F)cc(C(=O)OCC)c(=O)n3c2CN(CC(=O)N[C@H](C(=O)NCC#Cc2ccc(C#CCNC(=O)[C@@H](NC(=O)CN(Cc3ccccc3)Cc3c(-c4ccc(NC(=O)NCC)cc4)nc4n(Cc5c(F)cccc5F)cc(C(=O)OCC)c(=O)n34)C(C)C)cc2)C(C)C)Cc2ccccc2)cc1`, in data set [2], the affinity corresponds to a Ki of 0.72 µM. Also, the values for the Efficacy in data set [3] and in data set [4] were 31% and 34%, respectively.

In turn, `CCNC(=O)Nc1ccc(-c2nc3n(Cc4c(F)cccc4F)cc(C(=O)OCC)c(=O)n3c2CN(CC(=O)N2CCC(C(=O)NCC#Cc3ccc(C#CCNC(=O)C4CCN(C(=O)CN(Cc5ccccc5)Cc5c(-c6ccc(NC(=O)NCC)cc6)nc6n(Cc7c(F)cccc7F)cc(C(=O)OCC)c(=O)n56)CC4)cc3)CC2)Cc2ccccc2)cc1` displayed a Ki in data set [2] of 0.51 µM. The Efficacy was found to be 35% in data set [3] and 48% in data set [4].

For the molecule `CCNC(=O)Nc1ccc(-c2nc3n(Cc4c(F)cccc4F)cc(C(=O)OCC)c(=O)n3c2CN(CC(=O)NCCCCCC(=O)NCC#Cc2ccc(C#CCNC(=O)CCCCCNC(=O)CN(Cc3ccccc3)Cc3c(-c4ccc(NC(=O)NCC)cc4)nc4n(Cc5c(F)cccc5F)cc(C(=O)OCC)c(=O)n34)cc2)Cc2ccccc2)cc1`, the affinity in data set [2], expressed as Ki, was 0.62 µM. Also, the Efficacy in data set [3] was 54%; in data set [4], 67%.

By IC50 is commonly meant the midpoint of a concentration-inhibition curve. By Ki is commonly meant the dissociation constant of the complex between target and ligand, obtained from inhibition or displacement. Read a high Ki as lower affinity.
